Rin1-Abl PPI inh – blocks binding of human Rin1 to Abl. inhibition, % at 7.35 µM. TR-FRET Rin1/Abl binding, biochemical. 0.4% of 360,000 active. P00519+Q13671; in the data active = inhibition above about 5%, passing the limit was not always enough
Target sequence (P00519 whole entry, looked up): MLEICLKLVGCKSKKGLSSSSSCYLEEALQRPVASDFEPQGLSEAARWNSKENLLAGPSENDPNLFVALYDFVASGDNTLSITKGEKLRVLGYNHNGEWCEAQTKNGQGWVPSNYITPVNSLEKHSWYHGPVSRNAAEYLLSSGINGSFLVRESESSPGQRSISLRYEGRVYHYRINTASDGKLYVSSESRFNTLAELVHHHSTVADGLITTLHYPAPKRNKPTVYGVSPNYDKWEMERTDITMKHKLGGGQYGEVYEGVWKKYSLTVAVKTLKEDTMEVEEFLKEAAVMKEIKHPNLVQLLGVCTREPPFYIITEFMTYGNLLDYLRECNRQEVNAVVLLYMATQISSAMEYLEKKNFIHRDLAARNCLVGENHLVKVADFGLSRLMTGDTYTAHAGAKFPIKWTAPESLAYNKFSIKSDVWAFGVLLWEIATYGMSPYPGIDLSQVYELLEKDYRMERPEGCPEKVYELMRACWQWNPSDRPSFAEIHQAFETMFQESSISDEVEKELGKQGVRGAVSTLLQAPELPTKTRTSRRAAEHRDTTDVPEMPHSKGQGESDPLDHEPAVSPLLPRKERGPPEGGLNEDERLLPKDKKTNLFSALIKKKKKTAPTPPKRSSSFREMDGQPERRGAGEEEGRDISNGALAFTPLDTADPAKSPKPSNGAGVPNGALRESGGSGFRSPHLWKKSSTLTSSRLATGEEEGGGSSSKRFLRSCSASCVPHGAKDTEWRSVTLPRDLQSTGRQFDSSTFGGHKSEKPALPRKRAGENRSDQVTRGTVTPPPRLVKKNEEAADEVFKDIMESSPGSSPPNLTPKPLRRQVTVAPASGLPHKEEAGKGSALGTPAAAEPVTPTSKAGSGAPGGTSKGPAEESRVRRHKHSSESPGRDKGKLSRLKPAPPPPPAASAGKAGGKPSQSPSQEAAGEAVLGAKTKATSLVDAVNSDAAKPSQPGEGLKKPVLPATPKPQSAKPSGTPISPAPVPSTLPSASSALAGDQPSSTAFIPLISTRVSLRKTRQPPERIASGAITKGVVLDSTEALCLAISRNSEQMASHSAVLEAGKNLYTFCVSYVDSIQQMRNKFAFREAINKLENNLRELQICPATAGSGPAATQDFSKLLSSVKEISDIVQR
Target sequence (Q13671 whole entry, looked up): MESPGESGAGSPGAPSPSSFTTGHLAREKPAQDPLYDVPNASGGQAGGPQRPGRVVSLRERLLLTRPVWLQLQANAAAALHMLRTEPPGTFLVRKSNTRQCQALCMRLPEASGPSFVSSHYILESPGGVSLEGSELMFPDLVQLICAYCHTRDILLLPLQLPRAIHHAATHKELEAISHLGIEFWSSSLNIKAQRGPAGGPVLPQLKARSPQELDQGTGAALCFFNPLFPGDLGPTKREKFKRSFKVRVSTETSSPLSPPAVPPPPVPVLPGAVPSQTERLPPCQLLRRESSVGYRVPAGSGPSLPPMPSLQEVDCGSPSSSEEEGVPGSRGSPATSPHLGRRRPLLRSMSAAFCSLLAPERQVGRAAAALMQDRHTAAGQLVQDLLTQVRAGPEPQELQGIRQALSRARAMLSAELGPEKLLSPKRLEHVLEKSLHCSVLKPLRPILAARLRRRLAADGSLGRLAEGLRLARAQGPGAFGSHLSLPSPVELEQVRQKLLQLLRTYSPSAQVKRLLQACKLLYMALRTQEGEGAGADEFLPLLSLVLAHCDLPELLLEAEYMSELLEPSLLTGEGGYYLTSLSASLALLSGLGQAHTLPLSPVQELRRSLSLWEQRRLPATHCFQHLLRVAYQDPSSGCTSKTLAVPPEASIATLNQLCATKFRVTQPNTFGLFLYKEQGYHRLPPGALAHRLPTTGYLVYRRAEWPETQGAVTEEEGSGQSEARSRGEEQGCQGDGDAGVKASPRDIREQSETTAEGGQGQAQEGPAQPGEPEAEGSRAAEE
Arrestin-AP2 inh – blocks beta-arrestin peptide binding to AP2 adaptin | FITC-arrestin peptide / GST-AP2 beads, flow cytometry; AP2 beta2 appendage carries R879A mutation | inhibition, % at 10 µM | 0.31% of 340,000 active | AID 504490;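 active = inhibition above a set limit, near 3 SD of compounds lacking own fluorescence, cut at about 54% in these data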;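 also: plate controls were DMSO wells for no effect and 5 µM unlabelled arrestin peptide for full effect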
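Assay system: GST-AP2 R879A bound to glutathione beads, E. coli-expressed; Medium: PBS with 0.05% Tween 20 and 0.1% BSA; Also added: fluorescein-tagged arrestin peptide at 50 nM final; Timing: 12 min plus 1 h, RT; Measured by: flow cytometry, FL1 (488/535 nm); Evaluation: percent drop in bead-associated FITC signal.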
MT1-MMP act inh – inhibitors of human MT1-MMP activation. 0.061% of 360,000 active. GFP/RFP ratio change, % at 20 µM. HT1080 RFP-PRO-GFP cells, GFP/RFP ratio fluorescence, overnight; percent of plate control window, DMSO zero. AID 651647;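 active = GFP/RFP ratio change of at least 30% with cell ATP level not reduced by more than half and red fluorescence within 50% of control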
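Test system: HT1080 RFP-PRO-GFP cells; Benchmarks: DMSO and RFP-L50D-GFP cell wells; Timing: cells overnight before dosing, compound overnight, 37 °C, 5% CO2; Compound: one 20 µM compound dose with 1% DMSO; Read-out: GFP/RFP fluorescence ratio.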
Tb MetRS inh – blocks T. brucei methionyl-tRNA synthetase activity. 0.4% of 360,000 active. AID 624268. inhibition, % at 11.9 µM. purified T. brucei MetRS, ATP depletion, Kinase-Glo luminescence;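 active = inhibition above a per-plate cutoff of the control wells' mean inhibition plus 3 SD, cut at about 5.5% in these data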;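 also: 0% = DMSO wells median and 100% = median of wells with control inhibitor compound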
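System: purified T. brucei MetRS enzyme / Detection: Kinase-Glo luciferase luminescence reporting remaining unconsumed ATP / Medium: HEPES buffer with MgCl2, KCl, DTT, spermine, BSA, pyrophosphatase / Replication: singlicate, one well per compound / Evaluation: percent inhibition relative to median high and low control wells / Schedule: 2 h aminoacylation at 25 °C after 15 min preincubation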
SKN-1 inh – inhibitors of C. elegans SKN-1; C. elegans VP596 Pgst-4::GFP/RFP ratio, acrylamide-induced, 24 h; inhibition, % at 21.8 µM; 0.49% of 360,000 active;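 active = interference check ratio from 0.5 to 1.5 plus GFP to RFP signal ratio inhibition reaching or exceeding a fixed threshold, cut at about 30% in these data, passing the limit was not always enough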
Arr AP2 CP1 – human beta-arrestin and AP2 interaction inhibition, cherry pick. shares compounds with Arrestin-AP2 inh. GST-AP2 beads, FITC arrestin peptide binding, flow cytometry; GST-fused beta2-adaptin appendage, R879A mutant. inhibition, % at 10 µM. 2% of 1,300 active;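 active = inhibition above a set limit, roughly 3 SD of non-fluorescent compound noise, cut at about 38% in these data; inactive = inhibition at or below that limit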;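 also: loss of bead fluorescence from 50 nM FITC arrestin peptide bound to appendage; 0% = negative control wells and 100% = excess unlabelled arrestin peptide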
GST-FITC bead – disrupts GST binding to glutathione beads, arrestin-AP2 artifact; shares compounds with Arrestin-AP2 inh; GST-fluorescein binding to GSH beads, fluorescence, counter-screen; inhibition, % at 10 µM; 2% of 1,300 active; AID 588338;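 active = inhibition above 50%, about 3 SD of the inhibition seen with non-fluorescent compounds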;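 also: fluorescein maleimide labelled GST captured on 4 micron glutathione beads; higher means more loss of bead fluorescence from quenching or blocked binding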
Active calls of the source: *; . = not tested or not shown. Compounds with a hit are over-represented: about 1.6% of the library has one in this group of screens.

SMILES	Rin1-Abl PPI inh	Arrestin-AP2 inh	MT1-MMP act inh	Tb MetRS inh	SKN-1 inh	Arr AP2 CP1	GST-FITC bead
COc1cc2c(cc1NC(=O)CSc1cccc[n+]1[O-])oc1ccccc12	1	56*	5	-1	8	0	0
CCOC(=O)C1=C(COC(=O)COc2ccc(C#N)cc2)NC(=O)NC1C (stereo not given)	4	5	-6	0	-1	2	-3
c1ccc(CCNCC2COc3ccccc3O2)cc1 (stereo not given)	-1	55*	-2	-1	-6	-11	0
O=S(=O)(/N=C(/Nc1cccc2ccccc12)c1ccccc1)c1cccs1	3	100*	-4	0	-15	5	-13
COc1cccc(CSC(C(=O)O)c2ccccc2)c1 (stereo not given)	-4	.	0	0	6	.	.
N/C(=N\OC(=O)c1cccc(Cl)c1)c1ccncc1	-1	18	1	-1	19	.	.
O=C(Nc1ccc(OC(F)F)cc1)c1cc(S(=O)(=O)N2CCOCC2)ccc1N1CCCC1	5	28	-2	0	3	1	2
COCCN1C(=O)CN(S(C)(=O)=O)CC1(C)C(=O)Nc1ccc2c(c1)OCCO2 (stereo not given)	.	.	-1	0	0	.	.
NS(=O)(=O)c1ccc(NC(=O)c2c(Cl)cccc2Cl)cc1	1	9	0	0	7	.	.
O=C(c1cc2ccccc2o1)N1CCN(c2ccccn2)CC1	-2	59*	3	0	9	0	-3
Cc1sc2nc(CN3CCOCC3)nc(N3CCOCC3)c2c1C	2	58*	-1	0	-8	19	-2
COCCNC(=O)C(C)Oc1ccccc1 (stereo not given)	4	4	-1	0	4	.	.
COc1cc(OC)cc(C(=O)NC(C(=O)NNC(=O)c2ccc(C)cc2)C(C)C)c1 (stereo not given)	2	63*	-5	0	-11	4	-2
CCN(C(=O)Cn1cc(C(=O)C(=O)N2CCOCC2)c2ccccc21)c1ccccc1	2	66*	-4	0	-8	-8	1
CC(C)(C)c1ccc(C(=O)NCC(=O)NNC(=O)c2ccccc2O)cc1	2	77*	6	0	1	-9	4
COC(=O)c1cnn2c(C(F)(F)F)cc(-c3ccccc3)nc12	-3	6	-9	0	27	.	.
COc1ccc(CCC(C)NC2CCCCCCC2)cc1 (stereo not given)	2	64*	-1	-1	-20	19	9
O=C(/C=C/c1ccccc1)NCCS(=O)(=O)N1CCN(c2ccccc2)CC1	-2	55*	0	0	-7	-4	-9
O=S(=O)(CCc1nc2ccccc2o1)c1ccc(Cl)c(Cl)c1	5	91*	3	0	-9	-10	-4
COc1cc2c(cc1NC(=O)COC(=O)c1ccc(C(C)(C)C)cc1)oc1ccccc12	0	-1	6	0	0	0	0
CCCCN1C(=O)C(CC(=O)NC2CCCCC2)CC(C(=O)N2CCCCCC2)=C1C (stereo not given)	.	.	1	-1	4	.	.
COc1cccc(-c2cnc(C(O)c3c(C)cc(C)cc3C)[nH]2)c1 (stereo not given)	-1	.	4	0	6	.	.
COc1cc(C(C(=O)NC(C)(C)C)N(Cc2ccccc2)C(=O)c2cnccn2)cc(OC)c1OC (stereo not given)	-3	-13	0	0	7	.	.
COc1ccc2[nH]cc(C(=O)C(=O)N3CCCCC3)c2c1	-3	-4	4	-1	18	.	.
COc1ccc(N2C(=O)CSC2c2ccc3c(c2)OCO3)cc1 (stereo not given)	-4	61*	1	-1	-5	4	-8
SMILES	Rin1-Abl PPI inh	Arrestin-AP2 inh	MT1-MMP act inh	Tb MetRS inh	SKN-1 inh	Arr AP2 CP1	GST-FITC bead
COC(=O)C[C@@H]1C=C[C@H](NC(=O)Cc2ccccn2)[C@@H](CO)O1	.	.	2	0	20	.	.
CCCCSc1ncnc2[nH]ncc12	-5	64*	5	0	14	16	-5
O=C(OCC1CCC=CO1)C1CCC=CO1 (stereo not given)	3	14	-8	0	18	.	.
Brc1cccc(CNCc2cccs2)c1	-1	55*	3	-1	-2	-12	-8
O=C(Nc1ccccc1)c1nn(-c2ccccc2)c(=O)cc1C(F)(F)F	2	101*	-40	0	6	-3	-9
COc1cccc(-c2csc(NC3OC(=O)c4c3ccc(OC)c4OC)n2)c1 (stereo not given)	2	-6	1	0	7	.	.
NC(=O)c1nsc(C(=O)N(c2ccccc2)C(C(=O)NCC2CCCO2)c2ccc3ncccc3c2)c1N (stereo not given)	2	4	1	0	6	.	.
COC(=O)c1ccc(NC(=O)CN2C(=O)C3C4C=CC(C4)C3C2=O)cc1 (stereo not given)	-1	59*	1	-1	23	8	-5
CCCCCNC(=O)C(c1ccnc2ccccc12)n1c(=O)c(-c2ccccc2)nc2ccccc21 (stereo not given)	.	.	-4	0	8	.	.
COc1cccc(CNC(=O)COC(=O)c2c(C)nn(-c3ccccc3)c2Cl)c1	0	-6	-5	0	-13	.	.
CCOC(=O)C1=C(COC(=O)COc2ccccc2C#N)NC(=O)NC1C (stereo not given)	3	-15	0	0	5	-14	-2
COC(=O)[C@]12CCCCC=C1N(Cc1cccc3ccccc13)C(=O)[C@H](CC(=O)N1CCCCC1)C2	.	.	-13	-1	2	.	.
O=C1CN(C(=O)/C=C/c2ccccc2)CCN1	4	57*	7	1	-20	-12	-15
COc1ccc(NC(=O)NNC(=O)CCC(=O)Nc2ccccc2Cl)cc1	-1	19	0	0	-5	.	.
COc1ccccc1/C=C1/SC(=O)N(CCC(=O)Nc2ccc(S(=O)(=O)Nc3nccs3)cc2)C1=O	0	61*	7	-1	8	3	2
CCCCNC(=O)C1C(c2ccc(C(F)(F)F)cc2)=Nc2ccccc2N1C(=O)c1cccc(C(F)(F)F)c1 (stereo not given)	.	.	-5	0	0	.	.
Cn1c2c(c3ccccc31)CCN(CCCCN1CCN(c3ccccc3)CC1)C2=O	1	28	5	0	-8	.	.
CC(OC(=O)c1ccc2ncsc2c1)C(=O)N(C)C1CCCCC1 (stereo not given)	-4	60*	1	0	8	16	-8
CCCCCCN1C=C/C(=C\C=C(C#N)C#N)c2ccccc21	-1	75*	27	-1	35	-8	8
COc1ccc(C(=Cc2cc(OC)c(OC)cc2[N+](=O)[O-])C(=O)O)cc1	1	2	3	1	7	.	.

Screening data as filed in PubChem.
